Measured values: article PMC9122571 (RSC Advances, 2020)

Legend:
[1] = DPPH radical scavenging assay
Summary of the method: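 Test compound dissolved in DMSO and diluted in ethanol; a series of concentrations mixed with 2 mL DPPH solution (3.94 mg per 100 mL anhydrous ethanol). Kept 30 min at room temperature in the dark, then A519 read. Scavenging calculated as % of (Acontrol − Asample)/Acontrol. Vitamin C served as reference.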

A549 cells [2] = experiment: In vitro cytotoxicity, MTT assay; type: cell-based, human; settings: 48 h
Summary of the method: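 A549 cells (DMEM, 10% FBS, penicillin/streptomycin, 37 °C, 5% CO2) seeded at 5 × 10³ per well and left overnight. Exposed 48 h to test compound at 6.25–200 μM. MTT (0.5 mg mL−1 in DMEM) added for 4 h; formazan dissolved in DMSO; A490 read. Viability taken as % of (ODtest − ODblank)/(ODcontrol − ODblank); means ± SD.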

A549 cells [3] = experiment: Cell viability after H2O2 induced oxidative stress; type: cell-based, human; settings: A549, 24 h pretreatment at 3.125–100 μM, then 800 μM H2O2 for 4 h
Summary of the method: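 A549 cells in DMEM with 10% FBS and penicillin/streptomycin at 37 °C, 5% CO2, pretreated with test compound for 24 h, then given 800 μM H2O2 for 4 h. Untreated and H2O2-only groups run alongside. Viability by MTT (0.5 mg mL−1, 4 h, DMSO solubilisation, A490) as % of (ODtest − ODblank)/(ODcontrol − ODblank). n = 4; ANOVA with LSD post hoc test.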

With O=C(/C=C\c1ccc(O)c(O)c1)Nc1ccc(S(=O)(=O)Nc2ncccn2)cc1 [CASDZ, (Z)-3-(3,4-Dihydroxyphenyl)-N-(4-(N-pyrimidin-2-ylsulfamoyl)phenyl)acrylamide] as the compound, how does the “free radical scavenging effect compared with vitamin C” value [1] read?
Its value is “higher”.

And the “growth of A549 cells” value (A549 cells [2]; concentration of 200 μM)?
Its value is “significantly inhibits”.

And the “viability of A549 cells” value (A549 cells [2]; concentration ≤200 μM)?
The value was “not significantly decreased”.

What does the source list for COc1cnc(NS(=O)(=O)c2ccc(NC(=O)/C=C\c3ccc(O)c(O)c3)cc2)nc1 [CASMD, (Z)-3-(3,4-Dihydroxyphenyl)-N-(4-(N-(5-methoxypyrimidin-2-yl)sulfamoyl)phenyl)acrylamide]?
free radical scavenging effect compared with vitamin C [1]: higher; viability of A549 cells (A549 cells [2]; concentration ≤100 μM): not significantly decreased; viability of A549 cells (A549 cells [2]; concentration ≤200 μM): not significantly decreased

Which “free radical scavenging effect compared with vitamin C” value [1] does the source give for NS(=O)(=O)c1ccc(NC(=O)/C=C\c2ccc(O)c(O)c2)cc1 [CASN, (Z)-3-(3,4-Dihydroxyphenyl)-N-(4-sulfamoylphenyl)acrylamide] here?
The value was “higher”.

What about the “viability of A549 cells” value (A549 cells [2]; concentration ≤200 μM) of the same compound?
Its value is “not significantly decreased”.

Which “prevention of 800 μM H2O2 induced decrease in cell viability” value (A549 cells [3]) does the source give for O=C(O)/C=C/c1ccc(O)c(O)c1 [Caffeic acid] here?
The value was “could not prevent”.

Which “viability of A549 cells” value (A549 cells [2]; concentration ≤200 μM) does the source give for COc1cnc(NS(=O)(=O)c2ccc(NC(=O)/C=C\c3ccc(OC(C)=O)c(OC(C)=O)c3)cc2)nc1 [ACASMD, (Z)-4-(3-(4-(N-(5-Methoxypyrimidin-2yl)sulfamoyl)phenylamino)-3-oxoprop-1-enyl)-1,2-phenylene diacetate] here?
The value was “not significantly decreased”.

For O=C1O[C@H]([C@@H](O)CO)C(O)=C1O [Vitamin C], which “prevention of 800 μM H2O2 induced decrease in cell viability” value (A549 cells [3]) is on record?
The value was “could not prevent”.

Which “viability of A549 cells” value (A549 cells [2]; concentration ≤200 μM) does the source give for CC(=O)Oc1ccc(/C=C\C(=O)Nc2ccc(S(=O)(=O)Nc3ncccn3)cc2)cc1OC(C)=O [ACASDZ, (Z)-4-(3-Oxo-3-(4-(N-pyrimidin-2ylsulfamoyl)phenylamino)prop-1-enyl)-1,2-phenylene diacetate] here?
Its value is “not significantly decreased”.

Which “viability of A549 cells” value (A549 cells [2]; concentration ≤200 μM) does the source give for CC(=O)Oc1ccc(/C=C\C(=O)Nc2ccc(S(N)(=O)=O)cc2)cc1OC(C)=O [ACASN, (Z)-4-(3-Oxo-3-(4-sulfamoylphenylamino)prop-1-enyl)-1,2-phenylene diacetate] here?
The value was “not significantly decreased”.
